This passage reports inhibition and Ki results from ChEMBL document CHEMBL1795254, “Synthesis, structure-affinity relationships, and molecular modeling studies of novel pyrazolo[3,4-c]quinoline derivatives as adenosine receptor antagonists” (Bioorg Med Chem, 2011).

The target in assay [1] is T1, Adenosine receptor A1 (Homo sapiens) (UniProt P30542).
T1 sequence (whole entry): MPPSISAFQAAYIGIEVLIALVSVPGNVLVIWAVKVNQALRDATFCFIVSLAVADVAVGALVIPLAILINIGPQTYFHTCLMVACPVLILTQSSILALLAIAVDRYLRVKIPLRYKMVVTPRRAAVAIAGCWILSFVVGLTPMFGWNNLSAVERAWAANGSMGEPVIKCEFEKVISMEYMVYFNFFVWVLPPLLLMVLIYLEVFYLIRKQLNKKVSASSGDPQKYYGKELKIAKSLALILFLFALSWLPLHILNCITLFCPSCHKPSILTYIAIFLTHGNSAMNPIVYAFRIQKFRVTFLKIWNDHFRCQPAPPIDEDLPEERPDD
In words: Displacement of [3H]DPCPX from human recombinant adenosine A1 receptor expressed in CHO cell membranes at 1 uM by scintillation counting. Put shortly:
(§1)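 hA1 CHO membranes incubated with 1 nM [³H]DPCPX for 120 min at 25 °C in 50 mM Tris-HCl, pH 7.4. Ki from six to eight antagonist concentrations: IC50 converted by Cheng–Prusoff, curves fitted by weighted nonlinear least squares, four separate assays in duplicate (mean ± SEM). Single-concentration runs give percentage inhibition of specific binding.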

In a further assay the target is T2, Adenosine receptor A3 (Homo sapiens, UniProt P0DMS8).
T2 sequence (P0DMS8 whole entry): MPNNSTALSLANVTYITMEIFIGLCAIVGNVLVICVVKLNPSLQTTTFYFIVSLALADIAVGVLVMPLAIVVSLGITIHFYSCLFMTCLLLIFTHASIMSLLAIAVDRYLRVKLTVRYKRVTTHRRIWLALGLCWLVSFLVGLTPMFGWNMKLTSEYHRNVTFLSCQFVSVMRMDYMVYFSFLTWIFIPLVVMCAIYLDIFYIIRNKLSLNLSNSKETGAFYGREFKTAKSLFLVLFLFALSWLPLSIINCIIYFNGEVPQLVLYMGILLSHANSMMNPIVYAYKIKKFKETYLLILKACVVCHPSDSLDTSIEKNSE
In words: Displacement of [125I]I-AB-MECA from human recombinant adenosine A3 receptor expressed in CHO cells by scintillation counting. In kind it is cell-based. Put shortly: (§2)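 For hA3, CHO membranes are incubated with [¹²⁵I]AB-MECA in 50 mM Tris-HCl, 10 mM MgCl2, 1 mM EDTA, pH 7.4, for 120 min at 4 °C. Ki from six to eight ligand concentrations via Cheng–Prusoff with weighted nonlinear least-squares fitting; four assays in duplicate (mean ± SEM). Single-concentration runs give percentage inhibition.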

Assay [2] deals with T3, Adenosine receptor A2b (Homo sapiens) (UniProt P29275).
T3 sequence (whole entry): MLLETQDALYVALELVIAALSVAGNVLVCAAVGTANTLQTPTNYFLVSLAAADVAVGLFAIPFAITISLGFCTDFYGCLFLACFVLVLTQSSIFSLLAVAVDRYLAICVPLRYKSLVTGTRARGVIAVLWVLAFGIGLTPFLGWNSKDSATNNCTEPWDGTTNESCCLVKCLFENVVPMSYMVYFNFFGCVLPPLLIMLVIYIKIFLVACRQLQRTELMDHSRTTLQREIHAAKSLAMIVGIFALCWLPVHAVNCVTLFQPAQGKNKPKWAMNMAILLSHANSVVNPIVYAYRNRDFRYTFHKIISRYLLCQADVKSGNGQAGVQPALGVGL
Nature of the assay: Antagonist activity at human recombinant adenosine A2B receptor expressed in CHO cells assessed as inhibition of NECA-induced cAMP levels at 1 uM. Format: functional, cell-based. Put shortly:
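hA2B-transfected CHO cells (1×10⁶/assay), preincubated 10 min at 37 °C in pH 7.4 saline-Hepes-glucose buffer with 2 IU/ml adenosine deaminase and Ro 20-1724 as phosphodiesterase inhibitor. Compound tested against 200 nM NECA-stimulated cAMP. Reaction stopped with cold 6% TCA and ether-extracted. cAMP measured by competition binding with [³H]cAMP and bovine adrenal binding protein (150 min, 4 °C), charcoal separation, scintillation counting; expressed as percentage inhibition.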

The target of assay [3] is T4, Adenosine receptor A2a (Homo sapiens, UniProt P29274). In words: Displacement of [3H]ZM241385 from human recombinant adenosine A2A receptor expressed in CHO cell membranes at 1 uM by scintillation counting. The essentials:
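Uses 1 nM [³H]ZM241385 with hA2A CHO membranes in 50 mM Tris-HCl, 10 mM MgCl2, pH 7.4, for 60 min at 4 °C. Ki from six to eight antagonist concentrations via Cheng–Prusoff with weighted nonlinear least-squares fitting; four assays in duplicate (mean ± SEM). Single-concentration runs give percentage inhibition.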

In assay [4] the target is T5, Adenosine receptor A3 (Homo sapiens) (UniProt P0DMS8).
T5 sequence (whole entry): T2 sequence (P0DMS8 whole entry)
In words: Displacement of [125I]I-AB-MECA from human recombinant adenosine A3 receptor expressed in CHO cells at 1 uM by scintillation counting. In kind it is cell-based. Put shortly: as §2

Assay [5] has as its target T4, Adenosine receptor A2a. The settings on record: CHO, 10 uM.
In a further assay the target is T6, Adenosine receptor A1 (Homo sapiens, UniProt P30542).
T6 sequence (P30542 whole entry): T1 sequence (whole entry)
In words: Displacement of [3H]DPCPX from human recombinant adenosine A1 receptor expressed in CHO cell membranes by scintillation counting. The essentials:
as §1

The target of assay [6] is T4, Adenosine receptor A2a. In words: Displacement of [3H]ZM241385 from human recombinant adenosine A2A receptor expressed in CHO cell membranes by scintillation counting.

T4 sequence (P29274 whole entry): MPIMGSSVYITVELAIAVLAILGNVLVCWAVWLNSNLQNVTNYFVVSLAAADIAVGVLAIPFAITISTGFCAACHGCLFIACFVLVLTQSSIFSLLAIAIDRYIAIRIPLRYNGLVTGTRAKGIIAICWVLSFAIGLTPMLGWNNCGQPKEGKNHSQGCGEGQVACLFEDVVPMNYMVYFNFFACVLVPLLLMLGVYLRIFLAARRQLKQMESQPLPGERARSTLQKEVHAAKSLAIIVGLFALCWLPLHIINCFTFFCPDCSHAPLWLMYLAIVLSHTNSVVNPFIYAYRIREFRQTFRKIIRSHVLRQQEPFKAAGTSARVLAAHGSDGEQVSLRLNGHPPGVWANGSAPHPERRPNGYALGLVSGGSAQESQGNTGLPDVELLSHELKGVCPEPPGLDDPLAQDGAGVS

Turning to `Cn1cc2c(n1)c(=O)[nH]c1c(OCc3ccccc3)cccc12`, the inhibition in assay [1] came out at 2%; in assay [2] it was 3%; at Adenosine receptor A2a [3], 1%. In addition, the Ki on Adenosine receptor A3 stood at 600 nM.
Regarding `O=c1[nH]c2c(O)cccc2c2cn(-c3ccccc3)nc12`, the inhibition in assay [1] came out at 1%; in assay [2] it was 4%; on Adenosine receptor A2a [3], 5%; in assay [4] it was 16%.
Taken in the same sequence, the figures for `Cn1cc2c(n1)c(N)nc1ccccc12` were 20%, 5%, 26% and 18%.
Taken in the same sequence, the figures for `O=c1[nH]c2c(OC(c3ccccc3)c3ccccc3)cccc2c2cn(-c3ccccc3)nc12` were 6%, 7%, 1% and 6%.
`O=c1[nH]c2ccccc2c2cn(-c3ccccc3)nc12` had an inhibition at Adenosine receptor A2a [5] of 43%.
`Nc1nc2c(NCc3ccccc3)cccc2c2cn(-c3ccccc3)nc12`: the Ki at Adenosine receptor A1 stood at 455 nM. Further, the inhibition is 3% in assay [2], 1% on Adenosine receptor A2a [3] and 1% in assay [4].
As for `Nc1cccc2c1[nH]c(=O)c1nn(-c3ccccc3)cc12`, the inhibition in assay [1] is 8%; in assay [2] it was 5%; at Adenosine receptor A2a [3], 1%; in assay [4], 18%.
For `Cn1cc2c(n1)c(=O)[nH]c1ccccc12` the same measures were 2%, 2%, 1% and 12%.
As for `Nc1nc2c(OCc3ccccc3)cccc2c2cn(-c3ccccc3)nc12`, on Adenosine receptor A1, the Ki is 140 nM. Also, the values for the inhibition (in assay [2]; at Adenosine receptor A2a [3]; in assay [4]) were 5%, 16% and 20%, respectively.
Consider `Cn1cc2c(n1)c(N)nc1c(OCc3ccccc3)cccc12`, for which the Ki on Adenosine receptor A3 is 500 nM; at Adenosine receptor A2a [6] it was 750 nM; at Adenosine receptor A1 it was 970 nM. In assay [2], the inhibition worked out at 4%.
As to `Nc1nc2c(Br)cccc2c2cn(-c3ccccc3)nc12`, the Ki on Adenosine receptor A1 came out at 300 nM. Also, the inhibition in assay [2] stood at 2%; on Adenosine receptor A2a [3], 35%; in assay [4], 29%.
Consider `Nc1nc2c(OCCc3ccccc3)cccc2c2cn(-c3ccccc3)nc12`, for which the inhibition in assay [1] was 40%; in assay [2], 5%; on Adenosine receptor A2a [3], 11%; in assay [4] it was 28%.
For `O=c1[nH]c2c(Br)cccc2c2cn(-c3ccccc3)nc12` the same measures were 8%, 5%, 17% and 16%.
On to `O=c1[nH]c2c(OCc3ccccc3)cccc2c2cn(-c3ccccc3)nc12`, for which the inhibition is 20% in assay [1], 2% in assay [2], 1% on Adenosine receptor A2a [3] and 33% in assay [4].
Taken in the same sequence, the figures for `O=C(Nc1cccc2c1[nH]c(=O)c1nn(-c3ccccc3)cc12)OCc1ccccc1` were 3%, 5%, 1% and 14%.
As for `Nc1nc2c(O)cccc2c2cn(-c3ccccc3)nc12`, the Ki at Adenosine receptor A1 came out at 100 nM. The results for the inhibition (in assay [2]; at Adenosine receptor A2a [3]; in assay [4]) were 4%, 19% and 20%, respectively.
